pEC50: −log10 of the molar value. ≈ marks a conversion by molar mass, not a printed value. Calls of active or inactive are those of the source. How the calls were made is not given here.
Experiments:
Hepatitis B virus [1] = assay: Antiviral activity against HBV infected in human HepAD38 cells assessed as reduction in total DNA production incubated for 2 days prior to compound washout followed by compound redosing and measured after 2 days by dot-blot analysis; format: functional, organism-based
Summary of the method: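 HepAD38 cells seeded at 3 × 10^4/well in tetracycline medium; next day washed twice with PBS and given tet-free complete medium with 2-fold serial dilutions, 1% final DMSO, replaced with fresh compound medium after 2 days. After 2 more days cells lysed (NP-40), DNA alkali-denatured, dot-blotted, probed with DIG-labelled HBV probe; chemiluminescence densitometry, variable-slope fit; mean ± SD of ≥2 experiments.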

Hepatitis B virus [2] = assay: Binding affinity to HBV dimeric capsid protein C150 mutant expressed in Escherichia coli BL21 (DE3) at 20 uM by Sypro orange staining based RT-PCR analysis
HepG2 = assay: Cytotoxicity against human HepG2 cells assessed as reduction in cell viability incubated for 2 days prior to compound washout followed by compound redosing and measured after 2 days by XTT assay; format: cell-based; details: hepg2, 48 h
[3] = Oral bioavailability in CD-1 mouse at 10 mg/kg by LC-MS/MS analysis; format: ADME, organism-based; details: in vivo
Summary of the method: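 Male CD-1 mice (25–35 g), n = 4 per route; typical doses 2 mg/kg IV and 10 mg/kg PO in DPBS with up to 42% 2-hydroxypropyl-β-cyclodextrin; serial saphenous blood to 24 h (8 points); plasma by LC-MS/MS; non-compartmental analysis; F = (AUCpo/AUCiv)×(Doseiv/Dosepo).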

[4] = Intrinsic clearance in mouse liver microsomes assessed as glucuronidation per mg protein at 1 uM in presence of UDPGA by LC-MS/MS analysis; format: ADME, Microsome
Summary of the method: (§1)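 Glucuronidation: typically 1 μM compound with 0.5 mg/mL microsomal protein, alamethicin 50 μg/mg protein, 1 mM MgCl2, 5 mM UDPGA in 0.1 M potassium phosphate pH 7.4, 37 °C; timed aliquots quenched in acetonitrile; LC-MS/MS gives CLint (μl/min/mg protein); triplicate; 7-hydroxycoumarin positive control.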

[5] = Thermodynamic aqueous solubility in Dulbecco's phosphate buffered saline using solid sample incubated for 72 hrs under shaking condition by LC-MS/MS analysis; format: physicochemical; details: read-out: Therm_solubility
[6] = Half life in human plasma at 1 uM by LC-MS/MS analysis; format: ADME, cell-free
[7] = Protein binding in mouse plasma at 5 uM incubated for 5 hrs by LC-MS/MS-based equilibrium dialysis method; format: ADME, cell-free
Summary of the method: (§2)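 Equilibrium dialysis in duplicate: compound spiked at 5 μM into normal human or mouse plasma, dialyzed against DPBS 5 h at 37 °C; both chambers sampled and quenched in acetonitrile with internal standard; LC-MS/MS gives percent bound.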

[8] = Half life in mouse plasma at 1 uM by LC-MS/MS analysis; format: ADME, cell-free
[9] = Intrinsic clearance in human liver microsomes assessed as glucuronidation per mg protein at 1 uM in presence of UDPGA by LC-MS/MS analysis; format: ADME, Microsome; summary of the method: as §1
[10] = Intrinsic clearance in human liver microsomes assessed as NADPH-dependent metabolism per mg protein at 1 uM in presence of NADPH by LC-MS/MS analysis; format: ADME, Microsome
[11] = Stability in Dulbecco's phosphate buffered saline assessed as parent compound remaining at 1 uM after 24 hrs by LC-MS/MS analysis; format: physicochemical; details: read-out: Stability
Summary of the method: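 Compound, typically 1 μM final, incubated in DPBS at 37 °C in triplicate; samples at 0, 1, 3, 6, 24 h quenched with 3 volumes acetonitrile containing internal standard; parent measured by LC-MS/MS.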

[12] = Protein binding in human plasma at 5 uM incubated for 5 hrs by LC-MS/MS-based equilibrium dialysis method; format: ADME, cell-free; summary of the method: as §2
[13] = Intrinsic clearance in mouse liver microsomes assessed as NADPH-dependent metabolism per mg protein at 1 uM in presence of NADPH by LC-MS/MS analysis; format: ADME, Microsome

Compound	pEC50 (Hepatitis B virus [1])	Activity (Hepatitis B virus [2])	CC50 (HepG2)	further results
Cc1ccc(NC(=O)c2sc(N)c(C(N)=O)c2C)cc1	< 5.00	inactive	–	–
Cc1c(C(=O)Nc2ccccc2)sc(-n2cnnn2)c1C(N)=O	–	inactive	–	–
Cc1cc(NC(=O)c2c(N)sc(C(=O)Nc3ccccc3)c2C)ccc1F	–	Active	40 µM	–
Cc1c(C(=O)Nc2ccccc2)sc(NC(=O)c2ccc(S(C)(=O)=O)cc2)c1C(N)=O	–	Active	> 100 µM	–
Cc1c(C(=O)Nc2ccccc2)sc2[nH]c(-c3ccc(F)c(F)c3)nc(=O)c12	–	inactive	–	–
Cc1c(C(=O)NCc2ccccc2)sc(N)c1C(N)=O	5.00	Active	–	–
Cc1cc(NC(=O)c2sc(N)c(C(N)=O)c2C)ccc1Br	–	Active	107 µM	bioavailability ([3]; CD-1, mouse): 46%
Cc1c(C(=O)Nc2ccccc2)sc2[nH]c(CS(=O)(=O)c3ccccc3)nc(=O)c12	–	inactive	–	–
Cc1c(C(=O)Nc2ccc(F)c(F)c2)sc(N)c1C(=O)NC1CCCC1	< 5.00	Active	–	–
Cc1c(C(=O)Nc2ccc(C#N)cc2)sc(N)c1C(N)=O	–	inactive	–	–
Cc1c(C(=O)Nc2ccccc2)sc(NC(=O)c2nccs2)c1C(N)=O	–	Active	> 100 µM	–
Cc1c(C(=O)Nc2ccccc2)sc(N)c1C(=O)NCc1ccc(C(F)(F)F)cc1	< 5.00	Active	–	–
Cc1c(C(=O)Nc2ccccc2)sc(NC(=O)c2csc([N+](=O)[O-])c2)c1C(N)=O	–	Active	> 100 µM	–
Cc1c(C(=O)Nc2ccc(F)c(Cl)c2)sc(N)c1C(N)=O	6.51	Active	> 100 µM	intrinsic clearance (CLint) [4]: 1.6 µL/min; solubility thermodynamic at 72 h [5]: 31 µM (≈ 10.2 µg/mL); t1/2 [6]: > 24 h; PPB [7]: 90%; t1/2 [8]: > 24 h; intrinsic clearance (CLint) [9]: < 0.1 µL/min; Microsomal intrinsic clearance [10]: 7.6 µL/min; remaining at 24 h, 1 µM [11]: > 90%; PPB [12]: 94%; intrinsic clearance per mg protein [13]: 28 µL/min
CCOC(=O)C1=C(C)NC(c2ncccc2F)=NC1c1ccc(F)cc1Cl (stereo not drawn)	6.39	Active	> 100 µM	–
CC(C)Cc1sc(-c2nccs2)nc1C(=O)NCc1ccc(F)cc1	5.00	Active	29 µM	–
Cc1c(C(=O)Nc2ccc(F)c(F)c2)sc(N)c1C#N	5.00	Active	> 100 µM	–
Cc1c(C(=O)Nc2ccccc2)sc(NC(=O)N2CCOCC2)c1C(N)=O	–	inactive	–	–
NC(=O)c1c(N)sc2c1CCCN2C(=O)c1ccccc1	–	inactive	–	–
Cc1c(C(=O)Nc2ccccc2)sc(NC(=O)Cc2ccc(F)c(F)c2)c1C(N)=O	5.00	Active	> 100 µM	–
Cc1c(C(=O)Nc2ccc(F)c(F)c2)sc(N)c1C(=O)Nc1ccc(Cl)cc1	< 5.00	Active	–	–
Cc1c(C(=O)Nc2ccc(F)c(C#N)c2)sc(N)c1C(N)=O	–	Active	> 100 µM	intrinsic clearance (CLint) [4]: 2 µL/min; solubility thermodynamic at 72 h [5]: 6.7 µM (≈ 2.13 µg/mL); t1/2 [6]: > 24 h; PPB [7]: 69%; t1/2 [8]: > 24 h; intrinsic clearance (CLint) [9]: 0.1 µL/min; Microsomal intrinsic clearance [10]: 2.4 µL/min; remaining at 24 h, 1 µM [11]: > 90%; PPB [12]: 80%; intrinsic clearance per mg protein [13]: 4.2 µL/min
Cc1c(C(=O)Nc2ccccc2)sc(N)c1C(=O)NC1CC1	< 5.00	inactive	–	–
Cc1c(C(=O)Nc2ccccc2)sc(NC(=O)c2cc(Cl)cc(Cl)c2)c1C(N)=O	–	Active	49.5 µM	–
Cc1c(C(=O)Nc2ccccc2)sc(N)c1C(=O)NC(C)C	< 5.00	inactive	–	–
CCOC(=O)c1c(N)sc(C(=O)Nc2ccc(F)c(C)c2)c1C	–	Active	> 100 µM	–
Cc1c(C(=O)Nc2ccc(Cl)c(C(F)(F)F)c2)sc(N)c1C(N)=O	–	Active	72 µM	–
Cc1c(C(=O)Nc2ccc(F)c(C(F)F)c2)sc(N)c1C(N)=O	–	Active	> 100 µM	intrinsic clearance (CLint) [4]: 10 µL/min; solubility thermodynamic at 72 h [5]: 9.5 µM (≈ 3.26 µg/mL); t1/2 [6]: > 24 h; PPB [7]: 82%; t1/2 [8]: > 24 h; intrinsic clearance (CLint) [9]: 3.2 µL/min; Microsomal intrinsic clearance [10]: 5.8 µL/min; remaining at 24 h, 1 µM [11]: > 90%; F ([3]; mouse): 25%; PPB [12]: 89%; intrinsic clearance per mg protein [13]: 22 µL/min

Compound	pEC50 (Hepatitis B virus [1])	Activity (Hepatitis B virus [2])	CC50 (HepG2)	further results
Cc1c(C(=O)Nc2ccccc2)sc(N)c1C(=O)NC1CCCC1	< 5.00	inactive	–	–
Cc1c(C(=O)Nc2ccccc2)sc(N)c1C(=O)Nc1ccc(F)c(F)c1	–	Active	40 µM	–
Cc1c(C(=O)Nc2ccc(C(F)(F)F)cc2)sc(N)c1C(N)=O	–	inactive	–	–
Cc1c(C(=O)Nc2ccc(F)cc2)sc(N)c1C(N)=O	–	Active	> 100 µM	–
Cc1ccc(CC(=O)Nc2sc(C(=O)Nc3ccccc3)c(C)c2C(N)=O)cc1F	< 5.00	Active	> 100 µM	–
Cc1c(C(=O)Nc2ccccc2)sc(NC(=O)c2cn[nH]c2)c1C(N)=O	–	Active	> 100 µM	–
Cc1c(C(=O)Nc2cc(F)c(F)c(Cl)c2)sc(N)c1C(N)=O	–	Active	72 µM	–
Cc1c(C(=O)Nc2ccccc2)sc(N)c1C(=O)Nc1ccccc1	–	Active	> 100 µM	–
Cc1c(C(=O)Nc2ccc(F)c(C(F)(F)F)c2)sc(N)c1C(N)=O	–	Active	> 100 µM	–
Cc1c(C(=O)Nc2ccccc2)sc(NC(=O)c2ccsc2)c1C(N)=O	–	Active	> 100 µM	–
CCOC(=O)c1c(N)sc(C(=O)Nc2ccccc2)c1C	< 5.00	Active	76 µM	–
Cc1nc(=O)c2c(C)c(C(=O)Nc3ccccc3)sc2[nH]1	–	inactive	–	–
COc1ccc(CNC(=O)c2c(N)sc(C(=O)Nc3ccccc3)c2C)cc1	< 5.00	Active	–	–
Cc1c(C(=O)Nc2ccc(F)c(F)c2)sc(N)c1C(=O)Nc1ccc(F)c(F)c1	–	Active	17 µM	–
Cc1cc(NC(=O)c2sc(N)c(C#N)c2C)ccc1F	–	Active	96 µM	–
COc1ccc(NC(=O)c2sc(N)c(C(N)=O)c2C)cc1	5.00	Active	–	–
Cc1c(C(=O)Nc2cc(F)c(F)c(Cl)c2)sc(N)c1C#N	–	inactive	–	–
Cc1c(C(=O)Nc2ccc(F)c(F)c2)sc(N)c1C(=O)Nc1ccccc1	–	Active	26 µM	–
NC(=O)c1c(N)sc2c1CCCC2	–	inactive	–	–
Cc1c(C(=O)Nc2ccccc2)sc2[nH]c(Cc3ccccc3)nc(=O)c12	–	inactive	–	–
Cc1cc(NC(=O)c2sc(N)c(C(=O)Nc3ccc(F)c(C)c3)c2C)ccc1F	–	inactive	–	–
O=C(N/C(C(=O)N1CCCCC1)=C(\Cl)c1ccccc1)c1ccccc1	5.32	Active	61 µM	–
Cc1ccc(C(=O)Nc2sc(C(=O)Nc3ccccc3)c(C)c2C(N)=O)s1	–	Active	> 100 µM	–
Cc1c(C(=O)Nc2ccccc2)sc(N)c1C#N	–	inactive	–	–
O=C(Nc1ccc(F)c(F)c1)c1cc(S(=O)(=O)NC2CCCC2)ccc1F	6.60	Active	17 µM	–
NC(=O)c1c(N)sc2c1CCN(C(=O)c1ccccc1)C2	–	inactive	–	–
Cc1cc(NC(=O)c2sc(N)c(C(N)=O)c2C)ccc1Cl	5.77	Active	> 100 µM	–

Source: ChEMBL document CHEMBL4411305, “5-Aminothiophene-2,4-dicarboxamide analogues as hepatitis B virus capsid assembly effectors” (Eur J Med Chem, 2019)
